Assay results: ChEMBL document CHEMBL1139579, “Structure-activity relationship of a series of cyclohexylpiperidines bearing an amide side chain as antagonists of the human melanocortin-4 receptor” (Bioorg Med Chem Lett, 2005)

What was measured:
Melanocortin receptor 4 [1] = target: T1, Melanocortin receptor 4 (Homo sapiens, UniProt P32245); experiment: Stimulation of cAMP levels in the HEK293 cell line at 10 uM; format: functional, cell-based
Method in brief: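 Agonism was measured as cAMP levels in HEK293 cells stably expressing human MC4R. The test ligand was applied at 10 μM, and the response was expressed relative to the response to α-MSH.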

Melanocortin receptor 4 [2] = target: T1, Melanocortin receptor 4; experiment: Inhibition of [125I]NDP-MSH (radioligand) binding to the hMC4R stably expressed in HEK293 cells; format: cell-based
Method in brief: (§1)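 Competition binding was run on HEK293 cells stably transfected with human MC1R, MC3R, MC4R or MC5R, each receptor in its own line. The radioligand was [125I]-NDP-MSH. For the MC4R values, data are the average of two to three independent measurements.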

Melanocortin receptor 3 [3] = target: T2, Melanocortin receptor 3 (Homo sapiens, UniProt P41968); experiment: Inhibition of [125I]-NDP-MSH (radioligand) binding to the human MC3R stably expressed in HEK293 cells; format: cell-based; method in brief: as §1
Melanocortin receptor 5 = Melanocortin receptor 5 (Homo sapiens, UniProt P33032); experiment: Inhibition of [125I]NDP-MSH (radioligand) binding to the human MC5R stably expressed in HEK293 cells; format: cell-based; method in brief: as §1
[4] = target: Melanocyte-stimulating hormone receptor (Homo sapiens, UniProt Q01726); experiment: Inhibition of [125I]NDP-MSH (radioligand) binding to human MC1R at 10 um concentration stably expressed in HEK293 cells; format: cell-based; settings: for Inhibition: hek293
Method in brief: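 Competition binding was run on HEK293 cells stably expressing human MC1R, with [125I]-NDP-MSH as the radioligand. The value is percent inhibition of binding with the test ligand at 10 µM.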

Melanocortin receptor 3 [5] = target: T2, Melanocortin receptor 3; experiment: Inhibition of [125I]NDP-MSH (radioligand) binding to the human MC3R stably expressed in HEK293 cells; format: cell-based; method in brief: as §1
Melanocortin receptor 4 [6] = target: T1, Melanocortin receptor 4; experiment: Inhibition of [125I]-AgRP(83132) (radioligand) binding to the hMC4R stably expressed in HEK293 cells;; format: cell-based
Method in brief: (§2)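 Competition binding was run on HEK293 cells stably transfected with human MC4R. The radioligand was [125I]-AgRP(83–132).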

HEK293 [7] = experiment: Dose-dependent inhibition of cAMP production stimulated by 10 nM a-MSH in HEK293 cells;; format: functional, cell-based, Homo sapiens
Method in brief: (§3)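 Functional antagonism was measured as inhibition of cAMP production in HEK293 cells stably expressing human MC4R. Cells were stimulated with 10 nM α-MSH, and the test ligand was applied over a range of concentrations.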

Melanocortin receptor 4 [8] = target: T1, Melanocortin receptor 4; experiment: Inhibition of [125I]-AgRP(83132) (radioligand) binding to the hMC4R stably expressed in HEK293 cells; format: cell-based; method in brief: as §2
HEK293 [9] = experiment: (§4) Dose-dependent inhibition of cAMP production stimulated by 10 nM a-MSH in HEK293 cells; format: functional, cell-based, Homo sapiens; method in brief: as §3
HEK293 [10] = experiment: as §4; format: functional, cell-based; settings: Homo sapiens; method in brief: as §3

Chain of Melanocortin receptor 5 (P33032 whole entry): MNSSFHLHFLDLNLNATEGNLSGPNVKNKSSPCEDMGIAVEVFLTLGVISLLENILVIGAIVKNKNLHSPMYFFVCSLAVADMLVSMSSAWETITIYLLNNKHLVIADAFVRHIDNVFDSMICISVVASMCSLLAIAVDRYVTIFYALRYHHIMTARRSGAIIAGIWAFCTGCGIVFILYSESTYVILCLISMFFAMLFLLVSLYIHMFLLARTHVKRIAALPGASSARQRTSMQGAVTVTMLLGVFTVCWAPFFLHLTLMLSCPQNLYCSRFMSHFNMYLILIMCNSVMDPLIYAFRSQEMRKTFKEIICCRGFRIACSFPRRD
T2 sequence (P41968 whole entry): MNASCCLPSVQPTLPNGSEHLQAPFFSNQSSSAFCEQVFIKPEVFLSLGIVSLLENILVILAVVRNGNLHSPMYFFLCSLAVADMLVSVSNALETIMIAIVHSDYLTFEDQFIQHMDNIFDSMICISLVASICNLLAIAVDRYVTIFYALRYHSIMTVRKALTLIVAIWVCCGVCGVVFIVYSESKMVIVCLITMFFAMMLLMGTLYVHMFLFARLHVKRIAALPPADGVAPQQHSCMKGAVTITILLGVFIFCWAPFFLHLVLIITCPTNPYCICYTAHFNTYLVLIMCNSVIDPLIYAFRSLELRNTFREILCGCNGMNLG
Chain of Melanocyte-stimulating hormone receptor (Q01726 whole entry): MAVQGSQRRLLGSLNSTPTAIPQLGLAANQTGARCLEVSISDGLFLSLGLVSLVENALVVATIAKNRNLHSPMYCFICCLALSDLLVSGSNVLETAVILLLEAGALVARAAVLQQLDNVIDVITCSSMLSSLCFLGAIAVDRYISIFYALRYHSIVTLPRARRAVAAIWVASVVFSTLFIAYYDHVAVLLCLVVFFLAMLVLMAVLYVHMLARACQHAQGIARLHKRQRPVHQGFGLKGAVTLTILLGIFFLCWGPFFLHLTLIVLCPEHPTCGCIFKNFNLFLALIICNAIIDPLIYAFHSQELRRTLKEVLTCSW
T1 sequence (P32245 whole entry): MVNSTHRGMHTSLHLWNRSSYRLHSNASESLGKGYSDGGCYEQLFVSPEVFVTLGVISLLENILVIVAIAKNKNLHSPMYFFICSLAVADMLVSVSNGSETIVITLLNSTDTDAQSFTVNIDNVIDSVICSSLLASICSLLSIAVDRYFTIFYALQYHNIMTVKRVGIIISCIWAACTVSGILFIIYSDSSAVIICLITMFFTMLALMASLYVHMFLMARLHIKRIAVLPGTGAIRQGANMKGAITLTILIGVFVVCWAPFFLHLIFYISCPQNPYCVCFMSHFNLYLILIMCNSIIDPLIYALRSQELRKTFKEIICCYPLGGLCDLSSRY

Row | Stimulation (Melanocortin receptor 4 [1]) [%] | Ki (Melanocortin receptor 4 [2]) [nM] | SMILES | further results
1 | 0.7 | 180 | CC(C)CNCC1(N2CCN(C(=O)[C@@H](Cc3ccc(Cl)cc3Cl)NC(=O)CCN)CC2)CCCCC1 | –
2 | 8.9 | 400 | NCCC(=O)N[C@H](Cc1ccc(Cl)cc1Cl)C(=O)N1CCN(C2(CNC(=O)c3ccc(OC(F)(F)F)cc3)CCCCC2)CC1 | –
3 | 5.1 | 220 | NCCC(=O)N[C@H](Cc1ccc(Cl)cc1Cl)C(=O)N1CCN(C2(CNC(=O)c3ccccc3)CCCCC2)CC1 | –
4 | 2.4 | 22 | NCCC(=O)N[C@H](Cc1ccc(Cl)cc1Cl)C(=O)N1CCN(C2(CNCc3ccc(OC(F)(F)F)cc3)CCCCC2)CC1 | –
5 | 5.1 | 230 | NCCC(=O)N[C@H](Cc1ccc(Cl)cc1Cl)C(=O)N1CCN(C2(CNC(=O)c3cccs3)CCCCC2)CC1 | –
6 | 8.7 | 340 | NCCC(=O)N[C@H](Cc1ccc(Cl)cc1Cl)C(=O)N1CCN(C2(CNC(=O)c3ccc(C(F)(F)F)cc3)CCCCC2)CC1 | –
7 | 11 | 540 | NCCC(=O)N[C@H](Cc1ccc(Cl)cc1Cl)C(=O)N1CCN(C2(CNC(=O)Nc3ccc([N+](=O)[O-])cc3)CCCCC2)CC1 | –
8 | 2.8 | 60 | NCCC(=O)N[C@H](Cc1ccc(Cl)cc1Cl)C(=O)N1CCN(C2(CNCCCc3ccccc3)CCCCC2)CC1 | –
9 | 8.2 | 520 | CC(C)(C)c1ccc(C(=O)NCC2(N3CCN(C(=O)[C@@H](Cc4ccc(Cl)cc4Cl)NC(=O)CCN)CC3)CCCCC2)cc1 | –
10 | 2.7 | 18 | COc1ccc(CC(=O)NCC2(N3CCN(C(=O)[C@@H](Cc4ccc(Cl)cc4Cl)NC(=O)CCN)CC3)CCCCC2)cc1OC | –
11 | 7.9 | 190 | NCCC(=O)N[C@H](Cc1ccc(Cl)cc1Cl)C(=O)N1CCN(C2(CNC(=O)c3ccc(F)cc3)CCCCC2)CC1 | –
12 | 6.7 | 120 | NCCC(=O)N[C@H](Cc1ccc(Cl)cc1Cl)C(=O)N1CCN(C2(CNC(=O)c3ccc([N+](=O)[O-])cc3)CCCCC2)CC1 | –
13 | 1.4 | 23 | NCCC(=O)N[C@H](Cc1ccc(Cl)cc1Cl)C(=O)N1CCN(C2(CNC(=O)Cc3ccc(Cl)cc3)CCCCC2)CC1 | –
14 | 4.9 | 49 | NCCC(=O)N[C@H](Cc1ccc(Cl)cc1Cl)C(=O)N1CCN(C2(CNCc3nccs3)CCCCC2)CC1 | –
15 | 1.8 | 7.6 | COc1cccc(CC(=O)NCC2(N3CCN(C(=O)[C@@H](Cc4ccc(Cl)cc4Cl)NC(=O)CCN)CC3)CCCCC2)c1 | Ki (Melanocortin receptor 3 [3]): 650 nM; Ki (Melanocortin receptor 5): 470 nM; Ki [4]: 2800 nM
16 | 4.3 | 220 | NCCC(=O)N[C@H](Cc1ccc(Cl)cc1Cl)C(=O)N1CCN(C2(CNC(=O)c3cccnc3)CCCCC2)CC1 | –
17 | 0.9 | 490 | NCCC(=O)N[C@H](Cc1ccc(Cl)cc1Cl)C(=O)N1CCN(C2(CNC(=O)C(F)(F)F)CCCCC2)CC1 | –
18 | 6.4 | 61 | NCCC(=O)N[C@H](Cc1ccc(Cl)cc1Cl)C(=O)N1CCN(C2(CNCc3ccc(F)cc3)CCCCC2)CC1 | –
19 | 5 | 92 | N#Cc1ccc(CNCC2(N3CCN(C(=O)[C@@H](Cc4ccc(Cl)cc4Cl)NC(=O)CCN)CC3)CCCCC2)cc1 | –
20 | 1 | 36 | COc1ccc(NC(=O)NCC2(N3CCN(C(=O)[C@@H](Cc4ccc(Cl)cc4Cl)NC(=O)CCN)CC3)CCCCC2)cc1 | –
21 | 5.5 | 210 | NCCC(=O)N[C@H](Cc1ccc(Cl)cc1Cl)C(=O)N1CCN(C2(CNC(=O)Nc3ccc(F)cc3)CCCCC2)CC1 | –
22 | 3 | 36 | NCCC(=O)N[C@H](Cc1ccc(Cl)cc1Cl)C(=O)N1CCN(C2(CNCc3ccccn3)CCCCC2)CC1 | –
23 | 3.4 | 8.4 | NCCC(=O)N[C@H](Cc1ccc(Cl)cc1Cl)C(=O)N1CCN(C2(CNC(=O)Cc3cccs3)CCCCC2)CC1 | Ki (Melanocortin receptor 3 [3]): 1100 nM; Ki (Melanocortin receptor 5): 480 nM; Ki [4]: 4600 nM

Row | Stimulation (Melanocortin receptor 4 [1]) [%] | Ki (Melanocortin receptor 4 [2]) [nM] | SMILES | further results
24 | 8.1 | 12 | NCCC(=O)N[C@H](Cc1ccc(Cl)cc1Cl)C(=O)N1CCN(C2(CNCc3cccs3)CCCCC2)CC1 | Ki (Melanocortin receptor 5): 1900 nM; Ki (Melanocortin receptor 3 [5]): 2400 nM
25 | 12 | 240 | NCCC(=O)N[C@H](Cc1ccc(Cl)cc1Cl)C(=O)N1CCN(C2(CNC(=O)c3ccc(Br)cc3)CCCCC2)CC1 | –
26 | 10 | 210 | NCCC(=O)N[C@H](Cc1ccc(Cl)cc1Cl)C(=O)N1CCN(C2(CNC(=O)c3ccc(Cl)cc3)CCCCC2)CC1 | –
27 | 1.6 | 8.8 | NCCC(=O)N[C@H](Cc1ccc(Cl)cc1Cl)C(=O)N1CCN(C2(CNC(=O)Cc3ccccc3)CCCCC2)CC1 | Ki (Melanocortin receptor 3 [3]): 710 nM; Ki (Melanocortin receptor 5): 920 nM; Ki (Melanocortin receptor 4 [6]): 6.4 nM; IC50 (HEK293 [7]): 260 nM; Inhibition [4]: 47%
28 | 4.4 | 150 | NCCC(=O)N[C@H](Cc1ccc(Cl)cc1Cl)C(=O)N1CCN(C2(CNC(=O)c3ccncc3)CCCCC2)CC1 | –
29 | 2.7 | 62 | CN(C)c1ccc(NC(=O)NCC2(N3CCN(C(=O)[C@@H](Cc4ccc(Cl)cc4Cl)NC(=O)CCN)CC3)CCCCC2)cc1 | –
30 | 0.6 | 4.2 | COc1ccc(CC(=O)NCC2(N3CCN(C(=O)[C@@H](Cc4ccc(Cl)cc4Cl)NC(=O)CCN)CC3)CCCCC2)cc1 | Ki (Melanocortin receptor 4 [8]): 2.8 nM; Ki (Melanocortin receptor 3 [3]): 1100 nM; Ki (Melanocortin receptor 5): 540 nM; IC50 (HEK293 [9]): 150 nM; Ki [4]: 5700 nM
31 | 5.9 | 420 | NCCC(=O)N[C@H](Cc1ccc(Cl)cc1Cl)C(=O)N1CCN(C2(CNC(=O)Nc3ccc(Cl)cc3)CCCCC2)CC1 | –
32 | 4.7 | 12 | NCCC(=O)N[C@H](Cc1ccc(Cl)cc1Cl)C(=O)N1CCN(C2(CNCc3ccccc3F)CCCCC2)CC1 | Ki (Melanocortin receptor 4 [8]): 13 nM; Ki (Melanocortin receptor 3 [3]): 2300 nM; Ki (Melanocortin receptor 5): 1400 nM; IC50 (HEK293 [9]): 760 nM; Inhibition [4]: 45%
33 | 5.1 | 18 | NCCC(=O)N[C@H](Cc1ccc(Cl)cc1Cl)C(=O)N1CCN(C2(CNCc3ccccc3)CCCCC2)CC1 | –
34 | 7.7 | 250 | COc1ccc(C(=O)NCC2(N3CCN(C(=O)[C@@H](Cc4ccc(Cl)cc4Cl)NC(=O)CCN)CC3)CCCCC2)cc1 | –
35 | 2.3 | 21 | NCCC(=O)N[C@H](Cc1ccc(Cl)cc1Cl)C(=O)N1CCN(C2(CNC(=O)Cc3ccc(F)cc3)CCCCC2)CC1 | –
36 | 4.2 | 110 | CN(C)c1ccc(CNCC2(N3CCN(C(=O)[C@@H](Cc4ccc(Cl)cc4Cl)NC(=O)CCN)CC3)CCCCC2)cc1 | –
37 | 0.5 | 290 | NCCC(=O)N[C@H](Cc1ccc(Cl)cc1Cl)C(=O)N1CCN(C2(CN)CCCCC2)CC1 | –
38 | 12 | 260 | COC(=O)c1ccc(NC(=O)NCC2(N3CCN(C(=O)[C@@H](Cc4ccc(Cl)cc4Cl)NC(=O)CCN)CC3)CCCCC2)cc1 | –
39 | 3.6 | 340 | CC(C)(C)CCNCC1(N2CCN(C(=O)[C@@H](Cc3ccc(Cl)cc3Cl)NC(=O)CCN)CC2)CCCCC1 | –
40 | 7.8 | 270 | Cc1ccc(C(=O)NCC2(N3CCN(C(=O)[C@@H](Cc4ccc(Cl)cc4Cl)NC(=O)CCN)CC3)CCCCC2)cc1 | –
41 | 5.1 | 220 | NCCC(=O)N[C@H](Cc1ccc(Cl)cc1Cl)C(=O)N1CCN(C2(CNCC3CCCCC3)CCCCC2)CC1 | –
42 | 4.5 | 260 | NCCC(=O)N[C@H](Cc1ccc(Cl)cc1Cl)C(=O)N1CCN(C2(CNC(=O)c3ccco3)CCCCC2)CC1 | –
43 | 4.1 | 45 | NCCC(=O)N[C@H](Cc1ccc(Cl)cc1Cl)C(=O)N1CCN(C2(CNCc3ccc(C(F)(F)F)cc3)CCCCC2)CC1 | –
44 | 6.5 | 350 | COc1ccccc1C(=O)NCC1(N2CCN(C(=O)[C@@H](Cc3ccc(Cl)cc3Cl)NC(=O)CCN)CC2)CCCCC1 | –
45 | 0.4 | 11 | NCCC(=O)N[C@H](Cc1ccc(Cl)cc1Cl)C(=O)N1CCN(C2(CNCCc3ccccc3)CCCCC2)CC1 | Ki (Melanocortin receptor 3 [3]): 3200 nM; Ki (Melanocortin receptor 5): 1200 nM; IC50 (HEK293 [10]): 430 nM; Inhibition [4]: 44%
